Test results published in ChEMBL document CHEMBL4257564, “Rational Design, Synthesis, and Pharmacological Characterization of Novel Ghrelin Receptor Inverse Agonists as Potential Treatment against Obesity-Related Metabolic Diseases” (J Med Chem, 2018).

What was measured:
[1] = Volume of distribution in rat at 3 mg/kg, iv after 24 hrs by LC-MS/MS analysis; assay type: ADME, organism-based; conditions: in vivo
Method in brief: (§1)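 Rats given 3 mg/kg i.v. via tail vein, in 2% DMSO/50% of 40% HP-β-CD. EDTA plasma sampled at 0.08–24 h and analysed by LC-MS/MS, calibration range 5-5000 ng/mL.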

[2] = Clearance in human liver microsomes at 0.625 uM preincubated for 5 mins followed by NADPH addition and measured after 60 mins by LC-MS/MS analysis; assay type: ADME, microsome; conditions: read-out: CLH
Method in brief: (§2)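 Liver microsomes (0.625 mg/mL protein) in 50 mM potassium phosphate pH 7.4 with 0.625 µM test item, prewarmed 5 min at 37 °C. Reaction started with NADPH (5 mM solution). Samples taken at 0, 5, 15, 30 and 60 min into cold MeCN with internal standard, analysed by LC-MS/MS. Intrinsic clearance derived by the half-life approach.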

[3] = target: T1, Growth hormone secretagogue receptor type 1 (Homo sapiens, UniProt Q92847); assay: Antagonist activity at recombinant human GHSR1a expressed in HEK293 cells assessed as inhibition of ghrelin-induced intracellular calcium release incubated for 20 secs and measured after 2 mins by FLIPR assay; assay type: functional, cell-based
Method in brief: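 HEK293/GHSR1a cells were dye-loaded for 30-60 min. Compounds and 10 nM ghrelin were added at t = 20 s, with a 15 min compound preincubation described. Calcium response was read for 2 min. IC50 was taken from dose-response fits of the reduction in ghrelin response; mean of at least two independent runs done in triplicate.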

Mus musculus [4] = assay: Anti-obesity activity in C57BL/6J mouse assessed as inhibition of anamorelin-induced increase in food intake by measuring cumulative food intake at 10 mg/kg, ip pretreated for 10 mins followed by anamorelin addition and measured after 8 hrs post dose (reference value: 2.97 +/- 0.09 g); assay type: functional
Method in brief: (§3)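 Male C57BL/6J mice (18–22 g at arrival), fed ad libitum. Dosed 10 mg/kg i.p. at t = 0 in 10% DMAC/6% Solutol HS 15/84% PBS, then anamorelin 30 mg/kg p.o. (0.5% CMC) at 10 min. Cumulative food intake recorded at 1, 2, 4, 8 and 24 h; n=6 per group; mean ± SEM; ANOVA with Dunnett test versus vehicle+anamorelin.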

[5] = Clearance in mouse liver microsomes at 0.625 uM preincubated for 5 mins followed by NADPH addition and measured after 60 mins by LC-MS/MS analysis; assay type: ADME, microsome; conditions: read-out: CLH; method in brief: as §2
[6] = Half life in rat at 3 mg/kg, iv after 24 hrs by LC-MS/MS analysis; assay type: ADME, organism-based; conditions: in vivo; method in brief: as §1
Mus musculus [7] = assay: Anti-obesity activity in C57BL/6J mouse assessed as inhibition of anamorelin-induced increase in food intake by measuring cumulative food intake at 30 mg/kg, po pretreated for 10 mins followed by anamorelin addition and measured after 24 hrs post dose (reference value: 8.31 +/- 0.2 g)
[8] = target: T1, Growth hormone secretagogue receptor type 1; assay: Inverse agonist at recombinant human GHSR1a expressed in HEK293 cells assessed as decrease in IP1 accumulation after 1 hr by IP1-d2-based HTRF assay; assay type: functional, cell-based; conditions: read-out: EC50
Method in brief: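 HEK293 cells stably expressing human GHSR1a were seeded on Matrigel in complete DMEM for 18–22 h at 37 °C, 5% CO2. Compound in stimulation buffer was applied for 1 h at 37 °C. IP1-d2 and Tb-cryptate were then added for 1 h at room temperature, with HTRF read at 620/665 nm. Mean of at least two independent runs in triplicate.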

[9] = Protein binding in dog plasma at 1 uM after 6 hrs by equilibrium dialysis; assay type: ADME, cell-free, Canis lupus familiaris; conditions: read-out: PPB
Method in brief: (§4)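 Compound spiked at 1.0 µM final (0.5% DMSO) into plasma. Equilibrium dialysis against DPBS pH 7.4 across a 12–14 kD membrane for 6 h at 37 °C, in triplicate. Buffer-only controls used for nonspecific binding. Unbound fraction = acceptor/donor concentration by LC-MS/MS; reported as % bound.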

Mus musculus [10] = assay: Anti-obesity activity in C57BL/6J mouse assessed as inhibition of anamorelin-induced increase in food intake by measuring cumulative food intake at 30 mg/kg, po pretreated for 10 mins followed by anamorelin addition and measured after 8 hrs post dose (reference value: 2.97 +/- 0.09 g)
[11] = Protein binding in mouse plasma at 1 uM after 6 hrs by equilibrium dialysis; assay type: ADME, cell-free; conditions: read-out: PPB (converted); method in brief: as §4
Mus musculus [12] = assay: Anti-obesity activity in C57BL/6J mouse assessed as inhibition of anamorelin-induced increase in food intake by measuring cumulative food intake at 10 mg/kg, ip pretreated for 10 mins followed by anamorelin addition and measured after 1 hr post dose (reference value: 0.63 +/- 0.04 g); assay type: functional; method in brief: as §3
[13] = Tmax in rat at 3 mg/kg, po via gavage by LC-MS/MS analysis; assay type: ADME, organism-based; conditions: in vivo
Method in brief: (§5)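 Rats given 3 mg/kg by oral gavage as a suspension in 2% DMSO/98% of 0.5% CMC. EDTA plasma sampled at 0.25–24 h and analysed by LC-MS/MS. Bioavailability estimated against the 3 mg/kg i.v. arm.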

[14] = Ratio of drug level in brain to plasma of rat at 3 mg/kg, iv after 2 hrs by LC-MS/MS analysis; assay type: ADME, organism-based; conditions: read-out: BPR
Method in brief: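 Rats given 3 mg/kg i.v. Brain collected 2 h post-dose after CO2 euthanasia and homogenized in 5 volumes of PBS pH 7.4. Brain and plasma levels measured by LC-MS/MS; ratio taken from the 2 h concentrations.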

Mus musculus [15] = assay: Anti-obesity activity in C57BL/6J mouse assessed as inhibition of anamorelin-induced increase in food intake by measuring cumulative food intake at 30 mg/kg, po pretreated for 10 mins followed by anamorelin addition and measured after 1 hr post dose (reference value: 0.63 +/- 0.04 g)
[16] = Half life in rat at 3 mg/kg, po via gavage by LC-MS/MS analysis; assay type: ADME, organism-based; conditions: in vivo; method in brief: as §5
Mus musculus [17] = assay: Anti-obesity activity in C57BL/6J mouse assessed as inhibition of anamorelin-induced increase in food intake by measuring cumulative food intake at 10 mg/kg, ip pretreated for 10 mins followed by anamorelin addition and measured after 4 hrs post dose (reference value: 2.09 +/- 0.08 g); assay type: functional; method in brief: as §3
[18] = Plasma clearance in rat at 3 mg/kg, iv after 24 hrs by LC-MS/MS analysis; assay type: ADME, organism-based; method in brief: as §1
[19] = Clearance in dog liver microsomes at 0.625 uM preincubated for 5 mins followed by NADPH addition and measured after 60 mins by LC-MS/MS analysis; assay type: ADME, Canis lupus familiaris, microsome; conditions: read-out: CLH; method in brief: as §2
Mus musculus [20] = assay: Anti-obesity activity in C57BL/6J mouse assessed as inhibition of anamorelin-induced increase in food intake by measuring cumulative food intake at 10 mg/kg, ip pretreated for 10 mins followed by anamorelin addition and measured after 24 hrs post dose (reference value: 8.31 +/- 0.2 g); assay type: functional; method in brief: as §3
[21] = Protein binding in rat plasma at 1 uM after 6 hrs by equilibrium dialysis; assay type: ADME, cell-free; conditions: read-out: PPB; method in brief: as §4
[22] = Oral bioavailability in rat at 3 mg/kg via gavage by LC-MS/MS analysis; assay type: ADME, organism-based; conditions: in vivo; method in brief: as §5

T1 sequence (Q92847 whole entry): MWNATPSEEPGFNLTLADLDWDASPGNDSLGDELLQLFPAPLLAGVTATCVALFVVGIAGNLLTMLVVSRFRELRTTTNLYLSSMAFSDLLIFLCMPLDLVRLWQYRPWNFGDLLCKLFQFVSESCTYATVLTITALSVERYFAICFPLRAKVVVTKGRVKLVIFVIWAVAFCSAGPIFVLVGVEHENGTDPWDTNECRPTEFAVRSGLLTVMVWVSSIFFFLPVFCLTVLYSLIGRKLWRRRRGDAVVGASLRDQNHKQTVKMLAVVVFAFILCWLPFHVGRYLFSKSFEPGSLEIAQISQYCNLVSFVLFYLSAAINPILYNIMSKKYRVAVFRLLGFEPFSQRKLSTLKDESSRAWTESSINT

- Vd [1]: 8.48 L/kg
- microsomal CLint at 0.625 µM [2]: 74.7 µL/min/mg
- IC50 [3]: 68.2 nM
- microsomal CLint at 0.625 µM [5]: < 10 µL/min/mg
- half-life [6]: 6.49 h
- EC50 [8]: 29.4 nM
- fraction unbound at 6 h, 1 µM [9]: 0.0001
- fraction unbound at 6 h, 1 µM [11]: 0.0002
- Tmax [13]: 6.7 h
- Kp at 2 h [14]: 1.86
- half-life [16]: 15.8 h
- clearance [18]: 15.2 mL/min/kg
- microsomal CLint at 0.625 µM [19]: 52.2 µL/min/mg
- fraction unbound at 6 h, 1 µM [21]: 0.0001
- bioavailability [22]: 27%
SMILES: Cc1cc(-c2ccc3c(c2)CC[C@H]3N2CCC(N(C)C(=O)N[C@@H](C)c3ccc(C#CC4CC4)c(Cl)c3Cl)CC2)ncn1
- Activity (Mus musculus [4]): 2.78 g
- Activity (Mus musculus [7]): 7.42 g
- Activity (Mus musculus [10]): 1.8 g
- Activity (Mus musculus [12]): 0.13 g
- Activity (Mus musculus [15]): 0.22 g
- Activity (Mus musculus [17]): 1.66 g
- Activity (Mus musculus [20]): 7.63 g
